Measurements as given in ChEMBL document CHEMBL5724801, “EUbOPEN Chemogenomics Library - Multiplex” (2024).
Values joined by “and” are separate entries in the source; they are usually repeats but may differ in a detail not shown here. Equal entries are not always repeated.

Test system: Fibroblast
Experiment: Multiplex assay against human fibroblast
Format: toxicity, cell-based
Procedure, shortened: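 Live cells were stained at seeding with Hoechst33342, BioTracker Green Microtubule Cytoskeleton Dye, MitoTracker Red and Annexin V Alexa Fluor 680. Following compound addition, they were imaged on a CQ1 microscope at 37°C and 5% CO2 and gated by CellPathfinder machine learning into Hoechst high-intensity objects or normal cells, with normal cells split into healthy, pyknosed or fragmented nuclei and pyknosed cells into mitotic or apoptotic. Tubulin, mitochondrial-mass and membrane-permeability phenotypes are per cents of healthy-nucleus cells.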

[1] = 12 h, 1 µM, compound concentration 1 uM
[2] = 12 h, 10 µM, compound concentration 10 uM
[3] = 24 h, 1 µM, compound concentration 1 uM
[4] = 24 h, 10 µM, compound concentration 10 uM
[5] = 48 h, 1 µM, compound concentration 1 uM
[6] = 48 h, 10 µM, compound concentration 10 uM

## CC(C)COc1ccc(CNC(=O)N(Cc2ccc(F)cc2)C2CCN(C)CC2)cc1 [PIMAVANSERIN]
[1]
  Population Apoptotic (%): 65% and 61%
  Population Fragmented Nuclei (%): 24% and 40%
  Population Healthy Nuclei (%): 62% and 42%
  Population Hoechst High Intensity Objects (%): 0% and 1%
  Population Membrane Permeable-Phenotype (%): 0% and 7%
  Population Mitochondria Different-Phenotype (%): 12% and 4%
  Population Mitotic Cells (%): 34% and 38%
  Population Normal (%): 100% and 98%
  Population Pyknosed Nuclei (%): 12% and 16%
  Population Tubulin-Different-Phenotype (%): 35% and 82%
  Total Cell Count: 179 and 160
[2]
  Population Apoptotic (%): 56% and 51%
  Population Fragmented Nuclei (%): 18% and 31%
  Population Healthy Nuclei (%): 65% and 42%
  Population Hoechst High Intensity Objects (%): 1% and 4%
  Population Membrane Permeable-Phenotype (%): 0% and 2%
  Population Mitochondria Different-Phenotype (%): 42% and 32%
  Population Mitotic Cells (%): 43% and 48%
  Population Normal (%): 98% and 95%
  Population Pyknosed Nuclei (%): 16% and 26%
  Population Tubulin-Different-Phenotype (%): 93% and 81%
  Total Cell Count: 185
[3]
  Population Apoptotic (%): 60% and 52%
  Population Fragmented Nuclei (%): 21% and 39%
  Population Healthy Nuclei (%): 65% and 46%
  Population Hoechst High Intensity Objects (%): 2%
  Population Membrane Permeable-Phenotype (%): 1% and 4%
  Population Mitochondria Different-Phenotype (%): 5% and 9%
  Population Mitotic Cells (%): 39% and 47%
  Population Normal (%): 97%
  Population Pyknosed Nuclei (%): 12% and 13%
  Population Tubulin-Different-Phenotype (%): 47% and 76%
  Total Cell Count: 186 and 157
[4]
  Population Apoptotic (%): 83% and 69%
  Population Fragmented Nuclei (%): 13% and 27%
  Population Healthy Nuclei (%): 67% and 50%
  Population Hoechst High Intensity Objects (%): 4% and 8%
  Population Membrane Permeable-Phenotype (%): 0% and 3%
  Population Mitochondria Different-Phenotype (%): 41% and 38%
  Population Mitotic Cells (%): 16% and 30%
  Population Normal (%): 95% and 91%
  Population Pyknosed Nuclei (%): 18% and 21%
  Population Tubulin-Different-Phenotype (%): 92% and 96%
  Total Cell Count: 170 and 167
[5]
  Population Apoptotic (%): 88% and 52%
  Population Fragmented Nuclei (%): 27% and 44%
  Population Healthy Nuclei (%): 62% and 44%
  Population Hoechst High Intensity Objects (%): 3% and 5%
  Population Membrane Permeable-Phenotype (%): 1% and 4%
  Population Mitochondria Different-Phenotype (%): 3% and 12%
  Population Normal (%): 96% and 94%
  Population Pyknosed Nuclei (%): 9% and 10%
  Population Tubulin-Different-Phenotype (%): 45% and 64%
  Total Cell Count: 204 and 167
[6]
  Population Apoptotic (%): 92% and 75%
  Population Fragmented Nuclei (%): 15% and 30%
  Population Healthy Nuclei (%): 67% and 53%
  Population Hoechst High Intensity Objects (%): 12% and 6%
  Population Membrane Permeable-Phenotype (%): 0% and 3%
  Population Mitochondria Different-Phenotype (%): 44% and 41%
  Population Normal (%): 87% and 93%
  Population Pyknosed Nuclei (%): 17% and 16%
  Population Tubulin-Different-Phenotype (%): 91% and 92%
  Total Cell Count: 163 and 159

## COc1ccc(-n2c(C)c([N+](=O)[O-])c3ccc(O)cc32)cc1
[1]
  Population Apoptotic (%): 18% and 14.29%
  Population Fragmented Nuclei (%): 8.91% and 3.57%
  Population Healthy Nuclei (%): 66.34% and 79.76%
  Population Hoechst High Intensity Objects (%): 0%
  Population Membrane Permeable-Phenotype (%): 5.97% and 4.48%
  Population Mitochondria Different-Phenotype (%): 7.46%
  Population Mitotic Cells (%): 82% and 85.71%
  Population Normal (%): 100%
  Population Pyknosed Nuclei (%): 24.75% and 16.67%
  Population Tubulin-Different-Phenotype (%): 13.43% and 18.66%
  Total Cell Count: 202 and 168
[2]
  Population Apoptotic (%): 17.65% and 23.08%
  Population Fragmented Nuclei (%): 6.97% and 4.59%
  Population Healthy Nuclei (%): 67.66% and 77.52%
  Population Hoechst High Intensity Objects (%): 0%
  Population Membrane Permeable-Phenotype (%): 5.15% and 4.73%
  Population Mitochondria Different-Phenotype (%): 6.62% and 11.24%
  Population Mitotic Cells (%): 82.35% and 76.92%
  Population Normal (%): 100%
  Population Pyknosed Nuclei (%): 25.37% and 17.89%
  Population Tubulin-Different-Phenotype (%): 14.71% and 28.4%
  Total Cell Count: 201 and 218
[3]
  Population Apoptotic (%): 9.52% and 17.86%
  Population Fragmented Nuclei (%): 11.01% and 2.84%
  Population Healthy Nuclei (%): 69.72% and 81.25%
  Population Hoechst High Intensity Objects (%): 0%
  Population Membrane Permeable-Phenotype (%): 4.61% and 4.2%
  Population Mitochondria Different-Phenotype (%): 3.29% and 5.59%
  Population Mitotic Cells (%): 90.48% and 82.14%
  Population Normal (%): 100%
  Population Pyknosed Nuclei (%): 19.27% and 15.91%
  Population Tubulin-Different-Phenotype (%): 10.53% and 19.58%
  Total Cell Count: 218 and 176
[4]
  Population Apoptotic (%): 15.38% and 16.67%
  Population Fragmented Nuclei (%): 4.88% and 5%
  Population Healthy Nuclei (%): 76.1% and 84.09%
  Population Hoechst High Intensity Objects (%): 0%
  Population Membrane Permeable-Phenotype (%): 3.85% and 2.7%
  Population Mitochondria Different-Phenotype (%): 8.33% and 6.49%
  Population Mitotic Cells (%): 84.62% and 83.33%
  Population Normal (%): 100%
  Population Pyknosed Nuclei (%): 19.02% and 10.91%
  Population Tubulin-Different-Phenotype (%): 15.38% and 20.54%
  Total Cell Count: 205 and 220
[5]
  Population Apoptotic (%): 26.32% and 22.22%
  Population Fragmented Nuclei (%): 9.8% and 4.74%
  Population Healthy Nuclei (%): 82.45% and 85.79%
  Population Hoechst High Intensity Objects (%): 0%
  Population Membrane Permeable-Phenotype (%): 0% and 1.84%
  Population Mitochondria Different-Phenotype (%): 9.41% and 2.45%
  Population Mitotic Cells (%): 73.68% and 77.78%
  Population Normal (%): 100%
  Population Pyknosed Nuclei (%): 7.76% and 9.47%
  Total Cell Count: 245 and 190
[6]
  Population Apoptotic (%): 28.57% and 38.89%
  Population Fragmented Nuclei (%): 7.73% and 4.61%
  Population Healthy Nuclei (%): 85.51% and 78.8%
  Population Hoechst High Intensity Objects (%): 0%
  Population Membrane Permeable-Phenotype (%): 3.39% and 7.02%
  Population Mitochondria Different-Phenotype (%): 10.17% and 5.85%
  Population Mitotic Cells (%): 71.43% and 61.11%
  Population Normal (%): 100%
  Population Pyknosed Nuclei (%): 6.76% and 16.59%
  Population Tubulin-Different-Phenotype (%): 10.17% and 28.07%
  Total Cell Count: 207 and 217
